Laboratory results taken from ChEMBL document CHEMBL2150954, “A novel, unusually efficacious duocarmycin carbamate prodrug that releases no residual byproduct” (J Med Chem, 2012).
Blank lines part the entries; values can stand above or below the compound they belong to. Activity calls are given as the source filed them. No cut-off for these calls is given here.

How the values were obtained:
[1] = system: L1210; assay: Cytotoxicity against mouse L1210 cells; assay type: functional, cell-based
[2] = Half life in calf serum at 2 uM by RP-HPLC analysis; assay type: ADME, cell-free, Bos taurus; details: cattle
[3] = Half life in human plasma at 1 ug/mL at pH 7 by HPLC analysis; assay type: ADME, cell-free
[4] = system: L1210; assay: Antitumor activity against mouse L1210 cells xenografted in DBA/2J mouse assessed as mean survival days at 250 ug/kg, ip administered on day 1, 5 and 9 relative to control; assay type: functional
[5] = system: L1210; assay: Antitumor activity against mouse L1210 cells xenografted in DBA/2J mouse assessed as disease cure at 250 […], ip administered on day 1, 5 and 9 measured up to 250 days; assay type: functional, organism-based
[6] = system: L1210; assay: Antitumor activity against mouse L1210 cells xenografted in DBA/2J mouse assessed as mean survival days at 60 ug/kg, ip administered on day 1, 5 and 9 relative to control; assay type: functional
[7] = system: L1210; assay: Antitumor activity against mouse L1210 cells xenografted in DBA/2J mouse assessed as disease cure at 100 […], ip administered on day 1, 5 and 9 measured up to 250 days; assay type: functional, organism-based
[8] = system: L1210; assay: Antitumor activity against mouse L1210 cells xenografted in DBA/2J mouse assessed as disease cure at 500 […], ip administered on day 1, 5 and 9 measured up to 250 days; assay type: functional, organism-based
[9] = system: L1210; assay: Antitumor activity against mouse L1210 cells xenografted in DBA/2J mouse assessed as disease cure at 60 […], ip administered on day 1, 5 and 9 measured up to 250 days; assay type: functional, organism-based
[10] = system: L1210; assay: Antitumor activity against mouse L1210 cells xenografted in DBA/2J mouse assessed as mean survival days at 500 ug/kg, ip administered on day 1, 5 and 9 relative to control; assay type: functional
In short: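 Syngeneic L1210 cells (1 × 10⁶) given ip to B6D2F1 mice on day 0. Ten mice per group, randomised to vehicle control or treatment. Compound given in 100% DMSO ip on days 1, 5 and 9, with daily monitoring. T/C = total survival days of treated group ÷ total survival days of control × 100.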

[11] = system: L1210; assay: Antitumor activity against mouse L1210 cells xenografted in DBA/2J mouse assessed as mean survival days at 100 ug/kg, ip administered on day 1, 5 and 9 relative to control; assay type: functional
[12] = Drug degradation in phosphate buffer assessed as cleavage over 4 weeks; assay type: physicochemical; details: 672 h
[13] = system: L1210; assay: Antitumor activity against mouse L1210 cells xenografted in DBA/2J mouse assessed as mean survival days at 300 ug/kg, ip administered on day 1, 5 and 9 relative to control; assay type: functional
[14] = system: L1210; assay: Antitumor activity against mouse L1210 cells xenografted in DBA/2J mouse assessed as disease cure at 9000 […], ip administered on day 1, 5 and 9 measured up to 250 days; assay type: functional, organism-based
[15] = system: L1210; assay: Antitumor activity against mouse L1210 cells xenografted in DBA/2J mouse assessed as mean survival days at 3000 ug/kg, ip administered on day 1, 5 and 9 relative to control; assay type: functional
[16] = Chemical stability of the compound in 1:1 of TFA/CH2Cl2-4N HCl/EtOAc solution up to 72 hrs; assay type: physicochemical; details: buffer
[17] = system: L1210; assay: Antitumor activity against mouse L1210 cells xenografted in DBA/2J mouse assessed as disease cure at 1000 […], ip administered on day 1, 5 and 9 measured up to 250 days; assay type: functional, organism-based
[18] = system: L1210; assay: Antitumor activity against mouse L1210 cells xenografted in DBA/2J mouse assessed as disease cure at 300 […], ip administered on day 1, 5 and 9 measured up to 250 days; assay type: functional, organism-based
[19] = system: Nucleic Acid; assay: Binding affinity to w794 DNA assessed as DNA alkylation by cell-free assay; assay type: nucleic-acid assay
[20] = Fraction unbound in human plasma incubated over 48 hrs; assay type: ADME, cell-free
[21] = system: L1210; assay: Antitumor activity against mouse L1210 cells xenografted in DBA/2J mouse assessed as mean survival days at 1000 ug/kg, ip administered on day 1, 5 and 9 relative to control; assay type: functional
[22] = system: L1210; assay: Antitumor activity against mouse L1210 cells xenografted in DBA/2J mouse assessed as disease cure at 3000 […], ip administered on day 1, 5 and 9 measured up to 250 days; assay type: functional, organism-based
[23] = system: L1210; assay: Antitumor activity against mouse L1210 cells xenografted in DBA/2J mouse assessed as mean survival days at 9000 ug/kg, ip administered on day 1, 5 and 9 relative to control; assay type: functional
[24] = Drug degradation in NaHCO3/1:1 of THF:H2O solution assessed as hydrolysis after 48 hrs; assay type: physicochemical; details: NaHCO3 in 1:1 THF:H2O solution; read-out: Drug degradation
[25] = Chemical stability of the compound in DMAP/CH2Cl2 solution after 24 hrs; assay type: physicochemical
[26] = Drug degradation in 1:1 of TFA/CH2Cl2-4N HCl/EtOAc solution assessed as cleavage of Boc protecting group; assay type: physicochemical; details: buffer
[27] = Chemical stability in MeOH after 48 hrs in presence of 100 equiv BnSH and BnOH; assay type: physicochemical
In short: (§1)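 Compound exposed to 100 equiv each of BnSH and BnOH in MeOH or THF at 23 °C for 48 h and monitored for cleavage.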

[28] = Chemical stability of the compound in Et3N/CH2Cl2 solution after 2 hrs; assay type: physicochemical
[29] = Drug degradation in NaHCO3/1:1 of THF:H2O solution assessed as hydrolysis after 24 hrs; assay type: physicochemical; details: NaHCO3 in 1:1 THF:H2O solution; read-out: Drug degradation
[30] = Drug degradation in NaHCO3/1:1 of DMF:H2O solution assessed as hydrolysis after 48 hrs; assay type: physicochemical; details: NaHCO3 in 1:1 DMF:H2O solution; read-out: Drug degradation
[31] = Drug degradation in NaHCO3/1:1 of DMF:H2O solution assessed as hydrolysis after 24 hrs; assay type: physicochemical; details: NaHCO3 in 1:1 DMF:H2O solution; read-out: Drug degradation
[32] = Chemical stability of the compound in NaHCO3/THF solution after 2 hrs; assay type: physicochemical
[33] = Drug degradation in NaHCO3/1:1 of DMF:H2O solution assessed as hydrolysis after 2 hrs; assay type: physicochemical; details: NaHCO3 in 1:1 DMF:H2O solution; read-out: Drug degradation
[34] = Chemical stability of the compound in DMAP/CH2Cl2 solution after 2 hrs; assay type: physicochemical
[35] = Drug degradation in NaHCO3/1:1 of THF:H2O solution assessed as hydrolysis after 2 hrs; assay type: physicochemical; details: NaHCO3 in 1:1 THF:H2O solution; read-out: Drug degradation
[36] = Chemical stability in THF after 24 hrs in presence of BnNH2; assay type: physicochemical
[37] = Chemical stability of the compound in Et3N/CH2Cl2 solution after 24 hrs; assay type: physicochemical
[38] = Drug degradation in NaHCO3/MeOH solution assessed as hydrolysis after 48 hrs; assay type: physicochemical; details: read-out: Drug degradation
[39] = Chemical stability in THF after 48 hrs in presence of 100 equiv BnSH and BnOH; assay type: physicochemical; in short: as §1
[40] = Chemical stability of the compound in 1:1 of TFA/CH2Cl2-4N HCl/EtOAc solution for 48 hrs; assay type: physicochemical; details: buffer
[41] = Drug degradation in DMAP/CH2Cl2 solution assessed as hydrolysis after 48 hrs; assay type: physicochemical; details: read-out: Drug degradation
[42] = Drug degradation in NaHCO3/THF solution assessed as hydrolysis after 48 hrs; assay type: physicochemical; details: read-out: Drug degradation
[43] = Chemical stability of the compound in NaHCO3/THF solution after 24 hrs; assay type: physicochemical
[44] = Drug degradation in NaHCO3/MeOH solution assessed as hydrolysis after 24 hrs; assay type: physicochemical; details: read-out: Drug degradation
[45] = Chemical stability of the compound in Et3N/CH2Cl2 solution after 48 hrs; assay type: physicochemical
[46] = Drug degradation in NaHCO3/MeOH solution assessed as hydrolysis after 2 hrs; assay type: physicochemical; details: read-out: Drug degradation
[47] = Drug degradation in MeOH after 24 hrs in presence of 100 equiv BnNH2; assay type: physicochemical

Compound: COc1c(O)c2c(c3cc(C(=O)N4CCc5c4c(O)c(OC)c4[nH]c(C(=O)N6C[C@@H]7C[C@]78C6=CC(=O)c6[nH]cc(C)c68)cc54)[nH]c13)CCN2C(N)=O
- IC50 [1]: 0.02 nM

Compound: O=C1Nc2cccc3c4c(cc(c23)O1)N(C(=O)c1cc2cc(NC(=O)c3cc5ccccc5[nH]3)ccc2[nH]1)C[C@@H]4CCl
- IC50 [1]: 40 nM

Compound: CC(C)(C)OC(=O)N1C[C@H](CCl)c2c1cc1c3c(cccc23)NC(=O)O1
- IC50 [1]: 5800 nM

- half-life at 2 µM [2]: 20 h
Compound: Br.COC(=O)c1c(C)[nH]c2c(OC(=O)N3CCN(C)CC3)cc3c(c12)[C@H](CBr)CN3C(=O)c1cc2cc(OC)c(OC)c(OC)c2[nH]1 [PIBROZELESIN HYDROBROMIDE]

Compound: CCN(CC)c1ccc2cc(C(=O)Nc3ccc4[nH]c(C(=O)N5C[C@@H](CCl)c6c5cc(OC(=O)Nc5ccccc5)c5[nH]cc(C)c65)cc4c3)oc2c1 [CARZELESIN]
- half-life at 1 ug/mL [3]: < 1 h

Compound: Nc1cccc2c1C(=O)C=C1N(C(=O)c3cc4cc(NC(=O)c5cc6ccccc6[nH]5)ccc4[nH]3)CC3CC123 (racemic)
- IC50 [1]: 0.21 nM

Compound: O=C(Nc1ccc2[nH]c(C(=O)N3C[C@@H](CCl)c4c3cc(O)c3ccccc43)cc2c1)c1cc2ccccc2[nH]1 [SECO-CBI-INDOLE]
- T/C [4]: 21%
- Activity [5]: inactive
- T/C [6]: 197%
- Activity [7]: inactive
- Activity [8]: inactive
- Activity [9]: inactive
- T/C [10]: 17%
- T/C [11]: 36%

Compound: O=C1Nc2cccc3c4c(cc(c23)O1)N(C(=O)c1cc2cc(NC(=O)c3cc5ccccc5[nH]3)ccc2[nH]1)C[C@H]4CCl
- Drug degradation [12]: Not Active
- T/C [13]: 140%
- Activity [14]: Active
- IC50 [1]: 6.6 nM
- T/C [15]: >310%
- Stability [16]: Stable
- Activity [17]: inactive
- Activity [18]: inactive
- Activity [19]: inactive
- fraction unbound at 48 h [20]: 0.05
- T/C [21]: >275%
- Activity [22]: inactive
- T/C [23]: >980%

Compound: CC(C)(C)OC(=O)N1C[C@@H](CCl)c2c1cc1c3c(cccc23)NC(=O)O1
- degraded at 48 h [24]: 9%
- Stability [25]: Stable
- Drug degradation [26]: Active
- Stability [27]: Stable
- Stability [28]: Stable
- degraded at 24 h [29]: 4%
- degraded at 48 h [30]: 19%
- degraded at 24 h [31]: 12%
- Stability [32]: Stable
- IC50 [1]: 4900 nM
- degraded at 2 h [33]: 7%
- Stability [34]: Stable
- degraded at 2 h [35]: < 4%
- Stability [36]: Stable
- Stability [37]: Stable
- degraded at 48 h [38]: 100%
- Stability [39]: Stable
- Stability [40]: Stable
- degraded at 48 h [41]: 12%
- degraded at 48 h [42]: 7%
- Stability [43]: Stable
- degraded at 24 h [44]: 74%
- Stability [45]: Stable
- degraded at 2 h [46]: 18%
- Drug degradation [47]: Active
